Data taken from ChEMBL document CHEMBL1156668, “Synthesis and antimicrobial activity of novel sulfone-linked bis heterocycles” (2008).
≈ marks a conversion by molar mass, not a printed value.

Tests used:
Format in all cases: functional
Curvularia lunata [1] = experiment: Antifungal activity against Curvularia lunata at 100 ug after 48 hrs by agar disc-diffusion method; conditions: read-out: IZ
Procedure, shortened: (§1)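 Fungal strains from NCIM, Pune, were tested by disc diffusion on nutrient agar. Sterile 6 mm paper discs moistened with the compound solution in DMSO were placed on plates pre-inoculated with each fungus. Plates were incubated at 37 °C, and the inhibition-zone diameter was read after 48 h.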

Escherichia coli [2] = experiment: Antibacterial activity against Escherichia coli at 200 ug after 24 hrs by agar disc-diffusion method; conditions: read-out: IZ
Procedure, shortened: (§2)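 Agar disc diffusion on nutrient agar with bacterial strains from NCIM, Pune. Sterile 6 mm filter-paper discs were wetted with compound in DMSO and placed on plates already inoculated with each organism. Plates were incubated at 37 °C, and the diameter of the growth-inhibition zone was measured after 24 h.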

Staphylococcus aureus [3] = experiment: Antibacterial activity against Staphylococcus aureus at 100 ug after 24 hrs by agar disc-diffusion method; conditions: read-out: IZ; procedure, shortened: as §2
Klebsiella pneumoniae [4] = experiment: Antibacterial activity against Klebsiella pneumoniae at 200 ug after 24 hrs by agar disc-diffusion method; conditions: read-out: IZ; procedure, shortened: as §2
Aspergillus niger [5] = experiment: Antifungal activity against Aspergillus niger at 100 ug after 48 hrs by agar disc-diffusion method; conditions: read-out: IZ; procedure, shortened: as §1
Bacillus subtilis [6] = experiment: Antibacterial activity against Bacillus subtilis at 200 ug after 24 hrs by agar disc-diffusion method; conditions: read-out: IZ; procedure, shortened: as §2
Aspergillus niger [7] = experiment: Antifungal activity against Aspergillus niger at 200 ug after 48 hrs by agar disc-diffusion method; conditions: read-out: IZ; procedure, shortened: as §1
Fusarium solani [8] = experiment: Antifungal activity against Fusarium solani at 100 ug after 48 hrs by agar disc-diffusion method; conditions: read-out: IZ; procedure, shortened: as §1
Klebsiella pneumoniae [9] = experiment: Antibacterial activity against Klebsiella pneumoniae at 100 ug after 24 hrs by agar disc-diffusion method; conditions: read-out: IZ; procedure, shortened: as §2
Curvularia lunata [10] = experiment: Antifungal activity against Curvularia lunata at 200 ug after 48 hrs by agar disc-diffusion method; conditions: read-out: IZ; procedure, shortened: as §1
Bacillus subtilis [11] = experiment: Antibacterial activity against Bacillus subtilis at 100 ug after 24 hrs by agar disc-diffusion method; conditions: read-out: IZ; procedure, shortened: as §2
Escherichia coli [12] = experiment: Antibacterial activity against Escherichia coli at 100 ug after 24 hrs by agar disc-diffusion method; conditions: read-out: IZ; procedure, shortened: as §2
Fusarium solani [13] = experiment: Antifungal activity against Fusarium solani at 200 ug after 48 hrs by agar disc-diffusion method; conditions: read-out: IZ; procedure, shortened: as §1
Staphylococcus aureus [14] = experiment: Antibacterial activity against Staphylococcus aureus at 200 ug after 24 hrs by agar disc-diffusion method; conditions: read-out: IZ; procedure, shortened: as §2
Aspergillus niger [15] = experiment: Antifungal activity against Aspergillus niger after 48 hrs by microdilution susceptibility method
Procedure, shortened: (§3)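 Broth microdilution with fungi from NCIM, Pune. Fungal suspensions were added to wells containing the compound and incubated at 36 °C for 48 h. MIC was recorded as the lowest concentration with no turbidity, that is, no visible growth.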

Escherichia coli [16] = experiment: Antibacterial activity against Escherichia coli after 24 hrs by microdilution susceptibility method
Procedure, shortened: (§4)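 Microdilution susceptibility test on bacterial strains from NCIM, Pune. Microorganism suspensions were inoculated into wells containing the compound and incubated at 36 °C for 24 h. MIC was taken as the lowest concentration showing no turbidity, meaning complete inhibition of visible growth.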

Bacillus subtilis [17] = experiment: Antibacterial activity against Bacillus subtilis after 24 hrs by microdilution susceptibility method; procedure, shortened: as §4
Fusarium solani [18] = experiment: Antifungal activity against Fusarium solani after 48 hrs by microdilution susceptibility method; procedure, shortened: as §3
Staphylococcus aureus [19] = experiment: Antibacterial activity against Staphylococcus aureus after 24 hrs by microdilution susceptibility method; procedure, shortened: as §4
Klebsiella pneumoniae [20] = experiment: Antibacterial activity against Klebsiella pneumoniae after 24 hrs by microdilution susceptibility method; procedure, shortened: as §4
Curvularia lunata [21] = experiment: Antifungal activity against Curvularia lunata after 48 hrs by microdilution susceptibility method; procedure, shortened: as §3

| SMILES | zone of inhibition at 100 µg/disc (Curvularia lunata [1]) [mm] | zone of inhibition at 200 µg/disc (Escherichia coli [2]) [mm] | zone of inhibition at 100 µg/disc (Staphylococcus aureus [3]) [mm] | zone of inhibition at 200 µg/disc (Klebsiella pneumoniae [4]) [mm] | zone of inhibition at 100 µg/disc (Aspergillus niger [5]) [mm] | zone of inhibition at 200 µg/disc (Bacillus subtilis [6]) [mm] | zone of inhibition at 200 µg/disc (Aspergillus niger [7]) [mm] | zone of inhibition at 100 µg/disc (Fusarium solani [8]) [mm] | zone of inhibition at 100 µg/disc (Klebsiella pneumoniae [9]) [mm] | zone of inhibition at 200 µg/disc (Curvularia lunata [10]) [mm] | zone of inhibition at 100 µg/disc (Bacillus subtilis [11]) [mm] | zone of inhibition at 100 µg/disc (Escherichia coli [12]) [mm] | zone of inhibition at 200 µg/disc (Fusarium solani [13]) [mm] | zone of inhibition at 200 µg/disc (Staphylococcus aureus [14]) [mm] | MIC (Aspergillus niger [15]) [µg/mL] | MIC (Escherichia coli [16]) [µg/mL] | MIC (Bacillus subtilis [17]) [µg/mL] | MIC (Fusarium solani [18]) [µg/mL] | MIC (Staphylococcus aureus [19]) [µg/mL] | MIC (Klebsiella pneumoniae [20]) [µg/mL] | also measured |
| --- | --- | --- | --- | --- | --- | --- | --- | --- | --- | --- | --- | --- | --- | --- | --- | --- | --- | --- | --- | --- | --- |
| Cc1ccc([C@H]2CNN=C2S(=O)(=O)Cc2nnc(S)n2N)cc1 | 34 | 26 | 25 | 24 | 35 | 29 | 38 | 32 | 22 | 39 | 27 | 24 | 37 | 28 |  |  |  |  |  |  |  |
| O=S(=O)(Cc1nnc(S)s1)C1=NNC[C@@H]1c1ccccc1 | 26 | 20 | 18 | 20 | 25 | 23 | 28 | 22 | 17 | 29 | 20 | 15 | 24 | 21 |  |  |  |  |  |  |  |
| O=S(=O)(Cc1nnc(S)o1)C1=NNC[C@@H]1c1ccccc1 | 17 | 18 | 14 | 16 | 16 | 15 | 21 | 17 | 14 | 22 | 13 | 15 | 19 | 16 |  |  |  |  |  |  |  |
| Cc1ccc([C@H]2CNN=C2S(=O)(=O)Cc2nnc(S)o2)cc1 | 16 | 14 | 12 | 12 | 17 | 16 | 21 | 16 | 10 | 18 | 13 | 12 | 20 | 15 |  |  |  |  |  |  |  |
| Nn1c(S)nnc1CS(=O)(=O)C1=NNC[C@@H]1c1ccc(Cl)cc1 | 39 | 25 | 32 | 28 | 36 | 36 | 40 | 40 | 26 | 42 | 34 | 23 | 43 | 35 | 25 (≈ 67 µM) | 50 (≈ 134 µM) | 12.5 (≈ 33.5 µM) | 25 (≈ 67 µM) | 12.5 (≈ 33.5 µM) | 50 (≈ 134 µM) | MIC (Curvularia lunata [21]): 12.5 µg/mL (≈ 33.5 µM) |
| O=S(=O)(Cc1nnc(S)o1)C1=NNC[C@@H]1c1ccc(Cl)cc1 | 16 | 13 | 13 | 14 | 14 | 18 | 18 | 15 | 11 | 19 | 15 | 11 | 18 | 17 |  |  |  |  |  |  |  |
| Cc1ccc([C@H]2CNN=C2S(=O)(=O)Cc2nnc(S)s2)cc1 | 20 | 21 | 14 | 19 | 22 | 19 | 24 | 24 | 16 | 23 | 16 | 18 | 26 | 17 |  |  |  |  |  |  |  |
| O=S(=O)(Cc1nnc(S)s1)C1=NNC[C@@H]1c1ccc(Cl)cc1 | 23 | 27 | 25 | 26 | 26 | 31 | 29 | 28 | 24 | 26 | 28 | 22 | 31 | 29 | 200 (≈ 533 µM) | 200 (≈ 533 µM) | 200 (≈ 533 µM) | 100 (≈ 267 µM) | 100 (≈ 267 µM) | 200 (≈ 533 µM) | MIC (Curvularia lunata [21]): 100 µg/mL (≈ 267 µM) |
| Nn1c(S)nnc1CS(=O)(=O)C1=NNC[C@@H]1c1ccccc1 | 37 | 25 | 28 | 24 | 36 | 33 | 39 | 39 | 21 | 41 | 31 | 22 | 44 | 30 | 100 (≈ 295 µM) | 50 (≈ 148 µM) | 25 (≈ 73.9 µM) | 100 (≈ 295 µM) | 25 (≈ 73.9 µM) | 100 (≈ 295 µM) | MIC (Curvularia lunata [21]): 100 µg/mL (≈ 295 µM) |
| O=C(N[C@H](CO)[C@H](O)c1ccc([N+](=O)[O-])cc1)C(Cl)Cl [CHLORAMPHENICOL] |  | 44 | 35 | 45 |  | 41 |  |  | 42 |  | 38 | 40 |  | 39 |  | 6.25 (≈ 19.3 µM) | 6.25 (≈ 19.3 µM) |  | 6.25 (≈ 19.3 µM) | 12.5 (≈ 38.7 µM) |  |
| CC(=O)N1CCN(c2ccc(OCC3COC(Cn4ccnc4)(c4ccc(Cl)cc4Cl)O3)cc2)CC1 (stereo not drawn) [KETOCONAZOLE] | 41 |  |  |  | 36 |  | 39 | 38 |  | 44 |  |  | 42 |  | 6.25 (≈ 11.8 µM) |  |  | 12.5 (≈ 23.5 µM) |  |  | MIC (Curvularia lunata [21]): 6.25 µg/mL (≈ 11.8 µM) |
